Measurements taken from ChEMBL document CHEMBL1144841, “Discovery of a novel indole series of EP1 receptor antagonists by scaffold hopping” (Bioorg Med Chem Lett, 2008).
Values belong to the compound of their own block, whether it stands above or below them.

Legend:
Rattus norvegicus [1] = test: Inhibition of complete Freund's adjuvant-induced hypersensitivity in orally dosed rat; assay type: functional; settings: po
In short: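 Rats with CFA-induced inflammatory hypersensitivity were dosed orally, seven per dose group, with celecoxib 10 mg/kg po as comparator. Readout was taken 1 h after dosing. ED50 was calculated from the dose-response, and significance was reported at p < 0.05, 0.01 and 0.001.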

Rattus norvegicus [2] = test: Drug level in complete Freund's adjuvant-induced hypersensitivity rat blood at 1 mg/kg, po; assay type: ADME, organism-based; set-up: dose 1 mg/kg, route oral; settings: in vivo, read-out: Drug uptake
In short: (§1)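 Blood was sampled from the rats in the CFA hypersensitivity efficacy study, seven per dose group, and analysed by bioanalysis. Rats were dosed orally at 1, 3 and 10 mg/kg.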

Liver [3] = test: Metabolic stability assessed as intrinsic clearance in human liver microsome; assay type: ADME; settings: microsomes
In short: (§2)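 Intrinsic clearance was measured in liver microsomes and expressed as mL/min/g liver. Values come from a single experiment.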

Rattus norvegicus [4] = test: Drug level in complete Freund's adjuvant-induced hypersensitivity rat blood at 3 mg/kg, po; assay type: ADME, organism-based; set-up: dose 3 mg/kg, route oral; settings: in vivo, read-out: Drug uptake; in short: as §1
[5] = target: T1, Prostaglandin E2 receptor EP1 subtype (Homo sapiens, UniProt P34995); test: Antagonist activity against human EP1 receptor expressed in CHOK1 cells assessed as inhibition of PGE2-induced intracellular calcium mobilization by FLIPR assay; assay type: functional, cell-based, CHO-K1
T1 sequence (P34995 whole entry): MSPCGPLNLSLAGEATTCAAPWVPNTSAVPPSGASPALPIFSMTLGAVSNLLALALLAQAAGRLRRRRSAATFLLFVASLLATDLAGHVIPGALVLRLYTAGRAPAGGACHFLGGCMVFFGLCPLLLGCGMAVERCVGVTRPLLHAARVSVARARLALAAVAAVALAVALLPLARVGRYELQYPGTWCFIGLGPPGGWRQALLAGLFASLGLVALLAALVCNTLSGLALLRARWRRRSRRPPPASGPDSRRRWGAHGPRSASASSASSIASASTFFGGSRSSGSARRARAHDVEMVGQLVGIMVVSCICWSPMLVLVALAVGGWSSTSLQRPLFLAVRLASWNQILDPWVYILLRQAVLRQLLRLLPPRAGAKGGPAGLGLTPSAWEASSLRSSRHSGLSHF

Liver [6] = test: Metabolic stability assessed as intrinsic clearance in rat liver microsome; assay type: ADME; settings: microsomes; in short: as §2
Rattus norvegicus [7] = test: Drug level in complete Freund's adjuvant-induced hypersensitivity rat blood at 10 mg/kg, po; assay type: ADME, organism-based; set-up: dose 10 mg/kg, route oral; settings: in vivo, read-out: Drug uptake; in short: as §1
[8] = Ratio of drug level in brain to blood in complete Freund's adjuvant-induced hypersensitivity rat; assay type: ADME, tissue-based
[9] = target: T1, Prostaglandin E2 receptor EP1 subtype; test: Displacement of [3H]PGE2 from human EP1 receptor expressed in CHOK1 cells; assay type: cell-based, CHO-K1
In short: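 Membranes from CHO-K1 cells stably transfected with human EP1 cDNA were incubated with competing compound and [3H]-PGE2 (3 nM final) for 30 min at 30 °C. Bound radioactivity was counted by liquid scintillation. Values are means of at least three experiments.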

[10] = target: T2, Prostaglandin E2 receptor EP3 subtype (Homo sapiens, UniProt P43115); test: Antagonist activity against EP3 receptor by FLIPR assay; assay type: functional
T2 sequence (P43115 whole entry): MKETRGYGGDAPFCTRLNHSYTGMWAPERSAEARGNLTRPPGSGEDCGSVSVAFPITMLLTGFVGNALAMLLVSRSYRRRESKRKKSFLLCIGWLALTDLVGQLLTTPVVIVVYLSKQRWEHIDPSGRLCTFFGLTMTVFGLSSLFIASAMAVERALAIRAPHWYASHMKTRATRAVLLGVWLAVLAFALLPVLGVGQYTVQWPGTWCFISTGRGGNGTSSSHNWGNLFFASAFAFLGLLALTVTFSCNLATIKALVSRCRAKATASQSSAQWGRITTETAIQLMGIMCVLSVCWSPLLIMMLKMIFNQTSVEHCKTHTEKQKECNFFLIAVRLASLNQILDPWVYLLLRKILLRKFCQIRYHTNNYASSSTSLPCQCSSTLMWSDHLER

Thromboxane A2 receptor = target: T3, Thromboxane A2 receptor (Homo sapiens, UniProt P21731); test: Antagonist activity against TP receptor by FLIPR assay; assay type: functional
T3 sequence (P21731 whole entry): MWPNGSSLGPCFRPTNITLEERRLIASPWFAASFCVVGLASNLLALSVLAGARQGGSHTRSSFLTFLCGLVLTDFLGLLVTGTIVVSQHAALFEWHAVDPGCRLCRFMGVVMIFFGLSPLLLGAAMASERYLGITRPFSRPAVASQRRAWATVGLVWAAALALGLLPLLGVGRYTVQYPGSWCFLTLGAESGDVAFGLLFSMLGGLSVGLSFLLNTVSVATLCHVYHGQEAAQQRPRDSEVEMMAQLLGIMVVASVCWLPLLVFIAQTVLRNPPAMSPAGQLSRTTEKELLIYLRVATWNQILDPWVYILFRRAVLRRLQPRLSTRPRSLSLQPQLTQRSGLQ

Compound: CC(C)Cc1cn(-c2cccc(C(=O)[O-])n2)c2cc(Cl)ccc12.[Na+]
ED50 (Rattus norvegicus [1]): 2.17 mg/kg
concentration (Rattus norvegicus [2]): 0.44 µM
CL (Liver [3]): 3.6 mL/min/g
concentration (Rattus norvegicus [4]): 1.23 µM
Ki ([5]; read-out: Log Ki (converted)): 20 nM
CL (Liver [6]): 4.3 mL/min/g
concentration (Rattus norvegicus [7]): 6.04 µM
Kp [8]: 0.05
IC50 ([9]; read-out: Log IC50 (converted)): 63.1 nM
Ki [10]: 794 nM

Compound: CC(C)(C)Cc1cn(-c2nc(C(=O)[O-])cs2)c2cc(Cl)ccc12.[Na+]
CL (Liver [3]): 2.7 mL/min/g
CL (Liver [6]): 1.9 mL/min/g
IC50 ([9]; read-out: Log IC50 (converted)): 31.6 nM

Compound: CC(C)Cc1cn(CC(=O)O)c2cc(Cl)ccc12
IC50 ([9]; read-out: Log IC50 (converted)): > 1000 nM

Compound: CC(C)(C)CCc1cn(-c2nc(C(=O)[O-])cs2)c2cc(Cl)ccc12.[Na+]
Ki (Thromboxane A2 receptor): 79.4 nM
CL (Liver [3]): 2.1 mL/min/g
Ki ([5]; read-out: Log Ki (converted)): 3.98 nM
CL (Liver [6]): 1.3 mL/min/g
IC50 ([9]; read-out: Log IC50 (converted)): 6.31 nM
Ki [10]: 398 nM

Compound: CCCc1cn(-c2nc(C(=O)[O-])cs2)c2cc(Cl)ccc12.[Na+]
CL (Liver [3]): 1.3 mL/min/g
CL (Liver [6]): 11 mL/min/g
IC50 ([9]; read-out: Log IC50 (converted)): 31.6 nM

Compound: CN(C)CCc1cn(-c2nc(C(=O)O)cs2)c2cc(Cl)ccc12
IC50 ([9]; read-out: Log IC50 (converted)): > 1000 nM

Compound: CC(C)Cc1cn(-c2cccc(C(=O)O)c2)c2cc(Cl)ccc12
IC50 ([9]; read-out: Log IC50 (converted)): 631 nM

Compound: CC(C)Cc1cn(-c2ccccc2C(=O)O)c2cc(Cl)ccc12
IC50 ([9]; read-out: Log IC50 (converted)): > 1000 nM

Compound: O=C(O)c1csc(-n2cc(CC(F)(F)F)c3ccc(Cl)cc32)n1
IC50 ([9]; read-out: Log IC50 (converted)): 251 nM

Compound: O=C(O)c1csc(-n2ccc3ccc(Cl)cc32)n1
IC50 ([9]; read-out: Log IC50 (converted)): > 1000 nM

Compound: CC(C)Cc1cn(-c2ncc(C(=O)O)s2)c2cc(Cl)ccc12
IC50 ([9]; read-out: Log IC50 (converted)): 100 nM

Compound: CC(C)Cc1cn(-c2nc(C(=O)O)cs2)c2ccccc12
Ki ([5]; read-out: Log Ki (converted)): 12.6 nM
IC50 ([9]; read-out: Log IC50 (converted)): 158 nM

Compound: CC(C)Cc1cn(-c2nc(C(=O)O)co2)c2cc(Cl)ccc12
Ki ([5]; read-out: Log Ki (converted)): 1 nM
IC50 ([9]; read-out: Log IC50 (converted)): 7.94 nM

Compound: CC(C)Cc1cn(-c2nc(C(=O)O)cs2)c2cc(C(F)(F)F)ccc12
Ki ([5]; read-out: Log Ki (converted)): 0.0631 nM
IC50 ([9]; read-out: Log IC50 (converted)): 12.6 nM
Ki [10]: 501 nM

Compound: CC(C)Cc1cn(-c2ccc(C(=O)O)s2)c2cc(Cl)ccc12
IC50 ([9]; read-out: Log IC50 (converted)): 50.1 nM

Compound: CC(C)Cc1cn(-c2ccc(C(=O)[O-])o2)c2cc(Cl)ccc12.[Na+]
Ki (Thromboxane A2 receptor): 398 nM
CL (Liver [3]): 5.4 mL/min/g
Ki ([5]; read-out: Log Ki (converted)): 1.26 nM
CL (Liver [6]): 35 mL/min/g
IC50 ([9]; read-out: Log IC50 (converted)): 25.1 nM
Ki [10]: 501 nM

Compound: O=C(O)c1csc(-n2cc(Cc3ccccc3)c3ccc(Cl)cc32)n1
Ki ([5]; read-out: Log Ki (converted)): 63.1 nM
IC50 ([9]; read-out: Log IC50 (converted)): 158 nM

Continued, values first:

IC50 ([9]; read-out: Log IC50 (converted)): 1000 nM
Compound: CN(C)C(=O)c1cn(-c2nc(C(=O)O)cs2)c2cc(Cl)ccc12

IC50 ([9]; read-out: Log IC50 (converted)): 39.8 nM
Compound: CC(C)Cc1cn(-c2nc(C(=O)O)cs2)c2ccc(Cl)cc12

Ki (Thromboxane A2 receptor): 50.1 nM
Ki ([5]; read-out: Log Ki (converted)): 0.2 nM
IC50 ([9]; read-out: Log IC50 (converted)): 3.98 nM
Ki [10]: 398 nM
Compound: CC(C)Cc1cn(-c2nc(C(=O)O)cs2)c2cc(Br)ccc12

IC50 ([9]; read-out: Log IC50 (converted)): 39.8 nM
Compound: CC(C)Cc1cn(-c2nc(C(=O)O)cs2)c2cc(F)ccc12

IC50 ([9]; read-out: Log IC50 (converted)): > 1000 nM
Compound: CN(C)Cc1cn(-c2nc(C(=O)O)cs2)c2cc(Cl)ccc12

IC50 ([9]; read-out: Log IC50 (converted)): 158 nM
Compound: CC(C)Cc1cn(-c2nc(CC(=O)O)cs2)c2cc(Cl)ccc12

Ki (Thromboxane A2 receptor): 31.6 nM
CL (Liver [3]): 2.2 mL/min/g
Ki ([5]; read-out: Ki): 0.5 nM
CL (Liver [6]): 12 mL/min/g
IC50 ([9]; read-out: IC50): 6.3 nM
Ki [10]: 316 nM
Compound: CC(C)Cc1cn(-c2nc(C(=O)[O-])cs2)c2cc(Cl)ccc12.[Na+]

IC50 ([9]; read-out: Log IC50 (converted)): 10 nM
Compound: Cc1ccc2c(CC(C)C)cn(-c3nc(C(=O)O)cs3)c2c1

IC50 ([9]; read-out: Log IC50 (converted)): 39.8 nM
Compound: Cc1c(CC(C)C)c2ccc(Cl)cc2n1-c1nc(C(=O)O)cs1

IC50 ([9]; read-out: Log IC50 (converted)): 39.8 nM
Compound: CC(C)c1cn(-c2nc(C(=O)O)cs2)c2cc(Cl)ccc12

IC50 ([9]; read-out: Log IC50 (converted)): 6.31 nM
Compound: CC(C)Cc1cn(Cc2nc(C(=O)O)cs2)c2cc(Cl)ccc12

IC50 ([9]; read-out: Log IC50 (converted)): 126 nM
Compound: CCc1cn(-c2nc(C(=O)O)cs2)c2cc(Cl)ccc12

IC50 ([9]; read-out: Log IC50 (converted)): 100 nM
Compound: CC(C)C(=O)c1cn(-c2nc(C(=O)O)cs2)c2cc(Cl)ccc12
